MBD2 DNA inh: MBD2-methylated oligo binding inhibition; Q9UBB5; 370,000 compounds, 0.31% hits; inhibition, % at 4.4 µM; TR-FRET, MBD2 binding to methylated oligonucleotide; in the data active = inhibition above about 13%
TDP2 absorb: blocks human TDP2 phosphodiesterase activity; recombinant TDP2, T5PNP hydrolysis, p-nitrophenol absorbance 415 nm; inhibition, % at 12.8 µM; 370,000 compounds, 0.34% hits;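 active = inhibition above the mean of all tested compounds plus 3 SD, set per campaign, cut at about 25% in these data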
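Assay system: recombinant human TDP2 / Reagent: T5PNP substrate at 5 mM, a TopII-DNA adduct mimic / Measured by: epi absorbance from released p-nitrophenol / Evaluation: % inhibition relative to enzyme-containing and enzyme-free wells / Control set: enzyme-free and DMSO wells / Replicates: each compound tested once, singlicate / Schedule: enzyme reaction with compound for 2 h at 37 °C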
DDE Tn7 FP inh: DD(E)-Tn7 binding inhibition, primary FP screen. P02675. 370,000 compounds, 0.13% hits. inhibition, % at 8.3 µM. FP displacement of FITC-Tn7 peptide from fibrin DD(E); 0% = median of compound wells per plate;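 active = inhibition above the mean of compounds falling within the control limits plus 3 SD of them, cut at about 14% in these data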
Target sequence (P02675 whole entry, looked up): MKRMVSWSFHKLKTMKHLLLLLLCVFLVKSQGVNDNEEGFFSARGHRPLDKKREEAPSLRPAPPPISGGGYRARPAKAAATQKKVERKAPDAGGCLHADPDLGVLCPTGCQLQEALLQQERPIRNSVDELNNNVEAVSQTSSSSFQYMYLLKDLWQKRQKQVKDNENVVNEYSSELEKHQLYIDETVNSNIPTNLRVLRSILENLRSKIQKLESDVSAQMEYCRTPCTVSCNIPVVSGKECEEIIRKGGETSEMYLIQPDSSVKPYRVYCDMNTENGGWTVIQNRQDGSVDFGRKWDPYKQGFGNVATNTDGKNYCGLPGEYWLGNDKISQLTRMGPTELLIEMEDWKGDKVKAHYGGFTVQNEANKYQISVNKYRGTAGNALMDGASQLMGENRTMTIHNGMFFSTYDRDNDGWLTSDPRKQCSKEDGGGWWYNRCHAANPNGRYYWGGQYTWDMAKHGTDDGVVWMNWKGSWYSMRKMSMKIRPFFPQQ
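assay system = human clot-derived fibrin DD(E) complex | quantity = Fibrin-DD(E) at 2 µM final | timing = 10 min preincubation, 3 h with tracer, room temperature | signal = fluorescence polarization | measure = percent inhibition | benchmarks = high control wells with 10 µM unlabelled Aha-Tn7 peptide (full inhibition) | replicates = singlicate testing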
UHRF1 binding: blocks human UHRF1 binding to methylated DNA | 370,000 compounds, 0.75% hits | UHRF1 binding to methylated oligo, TR-FRET | AID 687016 | Q96T88 | inhibition, % at 4.4 µM; in the data active = inhibition above about 21%;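 note: UHRF1 SRA domain binding a hemimethylated CpG hairpin DNA probe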
Tn6 DDE FP: DD(E)-Tn6 binding inhibition, primary FP screen; P02675; Fibrin DD(E) TRITC-Tn6 fluorescence polarization displacement; inhibition, % at 8.3 µM; 370,000 compounds, 0.21% hits; AID 720509;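 active = inhibition above a per-campaign cutoff: mean of compounds within control limits plus 3 SD, cut at about 15% in these data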
LEDGF integ inh: blocks HIV-1 LEDGF/p75-dependent DNA integration | AID 743269 | inhibition, % at 3.7 µM | TR-FRET IN-LEDGF/p75 DNA integration, Eu/Cy5 | 370,000 compounds, 0.64% hits;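 active = inhibition above the screen-wide mean plus 3 SD, cut at about 13% in these data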;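 note: signal is the Cy5 over europium emission ratio at 671 and 618 nm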
Large screens that a line does not name were inactive; ! = not active in a repeat. Shown are actives, neighbours in structure and some others; about 1.9% of the full set was active somewhere.

C/C(Cn1cnc([N+](=O)[O-])n1)=N/NC(=O)COc1ccccc1Cl	UHRF1 binding 24.4
CCN1C(=O)N(C(C)=O)[C@H]2C[C@H](C(=O)N3CCCC3)[C@H](C)[C@H](c3ccccc3)C[C@H]21	none
C[C@H](O)[C@@H]1CN2CCc3ccc(-c4ccc5c(c4)OCO5)cc3[C@@H]2C[C@@H]1N(C)C(=O)c1ccco1	none
COc1ccc(C(=O)c2no[n+]([O-])c2C(=O)c2ccc(OC)cc2)cc1	none
N=C1S/C(=C\c2cccc3ccccc23)C(=O)N1c1ccc(F)cc1	none
O=C(Cn1c(=O)oc2cc(S(=O)(=O)N3CCCCC3)ccc21)N1CCCCC1	UHRF1 binding 51.6
O=C(Nc1nc2ncccn2c1-c1ccccc1)C1CC1	none
Cc1ccc(C(=O)NC2CCCCC2)cc1S(=O)(=O)N1CCCC1	none
C=C[C@H]1CN2CC[C@H]1C[C@@H]2[C@@H](O)c1ccnc2ccc(OC)cc12	UHRF1 binding 41.6!
O=C(NCc1cc(Cl)cc(Cl)c1)c1ccc2nc(COCCO)[nH]c2c1	UHRF1 binding 21
CN(C)C(=O)c1cccc(-c2cnc3c(NC=O)cc(-c4ccccc4Cl)cn23)c1	none
COC(=O)c1ccc(NCc2cc(O)ccc2O)cc1O	none
COc1ccc(C(=O)Nc2ccc(O)c3ccccc23)cc1	none
COC(=O)c1ccc(S(=O)(=O)N2CCC(NC(=O)CCC3CCCC3)CC2)cc1	none
O=C1N[C@@H](Cc2ccccc2)C(=O)N2[C@H]1CSCCS2(=O)=O	none
COC(=O)[C@]12C[C@H](CC(=O)N3CCCCC3)C(=O)N(Cc3ccc4c(c3)OCO4)C1=C[C@H](C(C)(C)C)O[C@@H]2C	none
N#C/C(=C\c1ccc(O)c([N+](=O)[O-])c1)c1nc2ccccc2s1	UHRF1 binding 26
COc1ccc(C(C)C)cc1S(=O)(=O)Nc1ccncc1	none
Cc1nc(N(C)C)c2sc(=S)n(-c3ccccc3)c2n1	none
O=C(NC(=S)Nc1ccccn1)c1cc(-c2ccccc2)nc2ccccc12	none
O=c1c2cnn(-c3ccccc3)c2ncn1CCc1ccccc1	UHRF1 binding 47
Cc1cc(C)n2nc(SCCC(=O)NCc3ccccc3)nc2n1	UHRF1 binding 36.3
CC[n+]1ccc(/C=C/c2ccc(N(C)C)cc2)c2ccccc21	Tn6 DDE FP 39.4
O=C(Nc1nc(-c2ccco2)c(-c2ccco2)s1)c1c(F)cccc1Cl	LEDGF integ inh 48
NC(=O)c1nc(N2CCOCC2)nc(N2CCOCC2)n1	UHRF1 binding 37.1
Cc1cc(Oc2cccc3c2S(=O)(=O)N([C@H](C)c2ccccc2)C[C@@H](COCc2ccccc2)O3)cc(C)c1C	none
C=CCN1C(=O)[C@H](CC(=O)NCc2ccccc2)[C@@]2(C(=O)OCC)CCCC=C12	none
CCCCCCn1c(=O)n2n(c1=O)[C@@H]1CN(S(=O)(=O)c3ccc(C)cc3)C[C@]1(O)[C@@H](OC(=O)NCC1CCCCC1)C2	UHRF1 binding 23
Cn1c(/C=C/c2ccc(Cl)cc2)c([N+](=O)[O-])c(=O)n(C)c1=O	UHRF1 binding 21
COc1ccc(S(=O)(=O)N2CCSC2c2ccc(OC)c(OC)c2)cc1 (centres undefined)	none
COc1cc(OC)cc(C2C(C#N)=C(N)Oc3n[nH]c(-c4cccnc4)c32)c1 (centres undefined)	none
C/C(Cn1cnc([N+](=O)[O-])n1)=N\NC(=O)c1ccccc1O	none
CC1COCC(C)N1C1=C(Cl)C(=O)c2ccccc2C1=O (centres undefined)	none
NC(=O)C1CC(=O)N(c2ccc(OCc3c(Cl)cccc3Cl)cc2)C1 (centres undefined)	UHRF1 binding 23
Oc1ccccc1Oc1ncc(Br)c(Cl)n1	UHRF1 binding 22.0
O=C(NCc1ccco1)C1Cc2ccccc2CN1S(=O)(=O)c1ccccc1F (centres undefined)	LEDGF integ inh 14.0
COc1ccccc1NC(=S)NNC(=O)c1ccccc1	none
O=C(COC(=O)c1ccccc1F)Nc1cccnc1Cl	UHRF1 binding 25
CC(C)(C)C(=O)CSc1nnc(SCc2cccc3ccccc23)s1	none
CCN(CC(=O)NCc1cccs1)C(=O)c1ccc(Cl)c(Cl)c1	UHRF1 binding 35.2
COc1ccc(-c2nc3c4ccccc4ccn3c2Cc2cccc(Cl)c2)cc1OC	UHRF1 binding 23
N#Cc1ccc(/C=C/C(=O)c2ccc3c(c2)OCO3)cc1	UHRF1 binding 25.6
Cn1cc(/C=C2\SC(=O)NC2=S)c2ccccc21	DDE Tn7 FP inh 15.9
CCCCc1cn([C@@H](CCCCN)C(=O)N2CCNCC2)nn1	UHRF1 binding 24
CCOC(=O)N1CCN(C(=O)C[C@H]2C[C@@]3(C(=O)OCC)CCCC4=C3N(CCC4)C2=O)CC1	none
COc1ccccc1CCc1nnc(CCC(=O)NCCOc2cccnc2)o1	UHRF1 binding 24.7
Cc1nn(-c2ccc(F)cc2)c2sc(C(=O)O)cc12	none
Cc1nn(-c2ccc(Cl)c(Cl)c2)c(C)c1C(=O)O	none
COc1ccc(S(=O)(=O)N2CCSC2c2ccccc2)cc1 (centres undefined)	UHRF1 binding 69.1
Cc1c(N=C2C=C(Br)C(=O)C(Br)=C2)c(=O)n(-c2ccccc2)n1C	MBD2 DNA inh 18, TDP2 absorb 61, UHRF1 binding 56, LEDGF integ inh 57
COc1cc(/C=N/NC(=O)c2ccncc2)ccc1OC(C)=O	none
Cc1cc(/C=C(/C#N)c2nc3ccccc3[nH]2)c(C)n1-c1cc(C(=O)O)cc(C(=O)O)c1	UHRF1 binding 23

Assay outcomes (PubChem BioAssay)
